PPC-1+TRAIL kill – kills PPC-1 cancer cells in the presence of TRAIL; cell killing (% activity), % at 4 µM or 5 µM; PPC-1 cells + TRAIL, ATPLite viability luminescence; AID 1443; 220,000 tested, 0.41% active;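 active means cell killing above 50% in the first pass at 4 µM, then a duplicate retest at 5 µM averaging 50% or more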;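 further: plate controls were cells with TRAIL plus DMSO for no effect and medium-only wells lacking cells for full effect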
FLuc inhib CS – inhibits firefly luciferase, flagging false hits in luciferase inhibition screens | ATPLite firefly luciferase biochemical luminescence, 10 min | inhibition, % at 10 µM | AID 1006 | 200,000 tested, 1.5% active;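 active means inhibition above about 50% when tested at 10 µM, limit read from the data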
Target sequence (P08659 whole entry, looked up): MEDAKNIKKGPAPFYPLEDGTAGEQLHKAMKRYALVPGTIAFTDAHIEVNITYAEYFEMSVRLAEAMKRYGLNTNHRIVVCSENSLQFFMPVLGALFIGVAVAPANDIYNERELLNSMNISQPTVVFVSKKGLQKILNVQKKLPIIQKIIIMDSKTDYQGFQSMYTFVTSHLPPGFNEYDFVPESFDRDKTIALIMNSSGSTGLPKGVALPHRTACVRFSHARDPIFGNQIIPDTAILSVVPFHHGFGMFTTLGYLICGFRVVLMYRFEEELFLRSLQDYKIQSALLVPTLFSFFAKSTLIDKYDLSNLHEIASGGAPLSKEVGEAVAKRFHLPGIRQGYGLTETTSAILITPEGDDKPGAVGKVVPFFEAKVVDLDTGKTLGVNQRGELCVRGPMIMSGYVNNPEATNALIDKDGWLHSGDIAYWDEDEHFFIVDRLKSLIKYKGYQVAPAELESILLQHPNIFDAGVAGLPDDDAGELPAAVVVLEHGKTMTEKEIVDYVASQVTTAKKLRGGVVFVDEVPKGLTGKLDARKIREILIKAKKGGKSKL
C8 TRAIL sens – caspase-8 TRAIL sensitization; inhibition (viability loss, TRAIL sensitization), % at 10 µM; 360,000 tested, 1% active; NB7+C8 cells + TRAIL, ATPlite viability luminescence;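 active means compounds causing at least 50% loss of cell viability in the single-dose screen, relative to plate controls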
FLuc act counter – firefly luciferase counter-screen for stimulation assays | ATPlite luciferase biochemical, luminescence, 10 min; 0 = ATP-free wells, 1 = DMSO control | P08659 | activation factor at 10 µM | 200,000 tested, under 10 active;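 active means luciferase activation factor, scaled between plate controls, of at least 2 with compound at 10 µM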
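Assay system: Luciferase/luciferin reagent mix; Medium: PBS as buffer for the ATP substrate; Dosing: test compounds dosed from 2 mM stocks in 100% DMSO; Times: 10 min, room temperature; Signal: luminescence from luciferase reaction; Read-out: luciferase activation; Controls: No-ATP low control, compound-free enzyme-plus-ATP high control.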
An asterisk follows results filed as active; ! = not confirmed by another sample. Only some compounds are listed: those with a hit (about 1.5% of all), similar ones and a draw of the others.

Results for COc1ccc(NC(=O)C2=Cc3ccccc3OC2)cc1 ?
PPC-1+TRAIL kill: 17; FLuc inhib CS: 52*; C8 TRAIL sens: 21; FLuc act counter: 0.5

Results for COC(=O)Nc1nc(Sc2ncc(C(F)(F)F)cc2Cl)n[nH]1 ?
PPC-1+TRAIL kill: 10; FLuc inhib CS: -9; C8 TRAIL sens: -8; FLuc act counter: 1.1

What do the screens show for `C/C(=N\NC(=O)c1csc(C)c1C)c1ccc(C)s1`?
PPC-1+TRAIL kill: 12; FLuc inhib CS: 7; C8 TRAIL sens: 13; FLuc act counter: 0.9

Results for O=C(NN=C1CCCCC1)NC1CCCCC1 ?
PPC-1+TRAIL kill: -1; FLuc inhib CS: -4; C8 TRAIL sens: -2; FLuc act counter: 1

How did O=C(NC1=C(NC2CCS(=O)(=O)C2)C(=O)c2ccccc2C1=O)c1ccccc1 (centres undefined) do in these assays?
PPC-1+TRAIL kill: 23; FLuc inhib CS: 0; C8 TRAIL sens: 52*; FLuc act counter: 1

How did C[n+]1c(-c2ccccc2)cc2c(=Cc3ccccc3)c3ccccc3n21 do in these assays?
C8 TRAIL sens: 81*

What do the screens show for `COc1ccc(/C=N/c2c(-c3ccc(OC)cc3)nc3n2CCS3)cc1`?
PPC-1+TRAIL kill: -7; FLuc inhib CS: 59*; C8 TRAIL sens: 18; FLuc act counter: 0.4

How did CCc1cc2c(=O)c(-c3ccc4c(c3)OCO4)coc2c(CN(C)C)c1O do in these assays?
C8 TRAIL sens: -16

What do the screens show for `NC(=O)c1ccc(OCc2ccccc2)nc1`?
C8 TRAIL sens: -6

Results for Cc1cccc2sc(NNC(=O)c3cc(-c4cccs4)nc4ccccc34)nc12 ?
PPC-1+TRAIL kill: 9; FLuc inhib CS: -1; C8 TRAIL sens: 50*; FLuc act counter: 1

How did O=C(CCn1ccc2cc(S(=O)(=O)N3CCCC3)ccc21)NCc1ccccc1F do in these assays?
C8 TRAIL sens: 1

Results for CCOC(=O)c1ccc(Nc2ncnc3nc[nH]c23)cc1 ?
PPC-1+TRAIL kill: 33; FLuc inhib CS: 50*; C8 TRAIL sens: 34; FLuc act counter: 0.5

Results for CC(C)(C)C(=O)COC(=O)c1cccc(NC(=O)c2ccco2)c1 ?
PPC-1+TRAIL kill: 2; FLuc inhib CS: -5; C8 TRAIL sens: 11; FLuc act counter: 1

How did O=C(NCc1ccccc1)c1nc(S(=O)(=O)Cc2ccccc2)ncc1Cl do in these assays?
C8 TRAIL sens: 32

What do the screens show for `O=C(/C=C/c1ccccc1Cl)Nc1cccc(S(=O)(=O)NC2=NCCCCC2)c1`?
PPC-1+TRAIL kill: 36; FLuc inhib CS: 71*; C8 TRAIL sens: 41; FLuc act counter: 0.3

How did C=C1CCc2c([nH]c3ccc(OCC(C)C)cc23)C1=O do in these assays?
C8 TRAIL sens: 89*

What do the screens show for `COc1ccc(C(=O)Nc2nc3ccc(OC)cc3s2)cc1`?
C8 TRAIL sens: 33

What do the screens show for `COc1cc2c(cc1OC)C(c1ccc(-c3ccccc3Cl)o1)=NCC2`?
PPC-1+TRAIL kill: -5; FLuc inhib CS: 62*; C8 TRAIL sens: 22; FLuc act counter: 0.4

Results for Cc1ccc2nc(-c3ccc(NC(=O)CCN4C(=O)c5ccccc5C4=O)cc3)sc2c1 ?
PPC-1+TRAIL kill: 32; FLuc inhib CS: 68*; C8 TRAIL sens: 83*; FLuc act counter: 0.3

What do the screens show for `C(=N\N=C\c1cccnc1)/c1cccnc1`?
PPC-1+TRAIL kill: 12; FLuc inhib CS: 11; C8 TRAIL sens: 13; FLuc act counter: 0.9

What do the screens show for `Cc1ccc(OCCn2c(C3CC(=O)N(Cc4ccccc4)C3)nc3ccccc32)cc1` (centres undefined)?
PPC-1+TRAIL kill: 13; FLuc inhib CS: -8; C8 TRAIL sens: 47; FLuc act counter: 1.1

What do the screens show for `O=C1NC(c2ccc(O)cc2)Nc2ccccc21` (centres undefined)?
C8 TRAIL sens: 13

What do the screens show for `Cc1cc(/C=C\c2ccc3cc(N(C)C)ccc3[n+]2C)c(C)n1-c1ccccc1`?
C8 TRAIL sens: 60*

Results for O=C(Nc1nc(-c2ccncc2)cs1)c1ccco1 ?
PPC-1+TRAIL kill: -10; FLuc inhib CS: 4; C8 TRAIL sens: -3; FLuc act counter: 1

Results for COc1ccc(-c2nc3ccc([N+](=O)[O-])cc3[nH]2)cc1 ?
PPC-1+TRAIL kill: 24; FLuc inhib CS: 44; C8 TRAIL sens: 20; FLuc act counter: 0.6

Results for CN(C)CCC(C(=O)c1ccccc1)c1ccncc1 (centres undefined) ?
C8 TRAIL sens: -6

How did COc1ccc(-c2cnnc(N/N=C/c3ccc(OC)c(OC)c3)n2)cc1 do in these assays?
PPC-1+TRAIL kill: 5; FLuc inhib CS: 30; C8 TRAIL sens: 21; FLuc act counter: 0.7

Results for CSc1ccc(/C=C/C(=O)c2ccc(O)cc2)cc1 ?
PPC-1+TRAIL kill: 24; FLuc inhib CS: 70*; C8 TRAIL sens: 33; FLuc act counter: 0.3

Results for COc1ccc(C(=O)NCCNc2ccccc2[N+](=O)[O-])cc1 ?
PPC-1+TRAIL kill: 48; FLuc inhib CS: 62*; C8 TRAIL sens: 38; FLuc act counter: 0.4

How did Cc1ccnc(Nc2nc3ccccc3o2)n1 do in these assays?
PPC-1+TRAIL kill: 46; FLuc inhib CS: 69*; C8 TRAIL sens: 47; FLuc act counter: 0.3

Results for CCOC(=O)c1cnc2c(-c3ccccc3)cnn2c1C ?
PPC-1+TRAIL kill: 23; FLuc inhib CS: 75*; C8 TRAIL sens: 58*; FLuc act counter: 0.2

What do the screens show for `COC(=O)c1sc(NC(=O)c2cc(-c3ccccc3)nc3ccccc23)c(C#N)c1C`?
PPC-1+TRAIL kill: 17; FLuc inhib CS: 3; C8 TRAIL sens: 52*; FLuc act counter: 1

What do the screens show for `CCc1ccc2oc(C(=O)Nc3cccnc3)c(C)c2c1`?
C8 TRAIL sens: 42

Results for O=C(N/N=C/c1cccs1)c1n[nH]c2c1CCC2 ?
PPC-1+TRAIL kill: 25; FLuc inhib CS: 70*; C8 TRAIL sens: 37; FLuc act counter: 0.3

Results for O=C(Nc1ccc(NC(=O)c2ccco2)nc1)c1ccccn1 ?
PPC-1+TRAIL kill: 29; FLuc inhib CS: 61*; C8 TRAIL sens: 42; FLuc act counter: 0.4

Results for Cc1cc2ncc(-c3ccc(Cl)cc3)c(N)n2n1 ?
PPC-1+TRAIL kill: 28; FLuc inhib CS: 58*; C8 TRAIL sens: 35; FLuc act counter: 0.4

What do the screens show for `Fc1cccc2sc(Nc3nnc(-c4ccco4)o3)nc12`?
PPC-1+TRAIL kill: 22; FLuc inhib CS: 68*; C8 TRAIL sens: 41; FLuc act counter: 0.3

Results for Cc1cccc(N(Cc2cc(=O)[nH]c3ccccc23)C(=O)CCl)c1 ?
C8 TRAIL sens: 84*

How did CC(=O)Nc1cccc(C(=O)OCC(=O)c2ccccc2Cl)c1 do in these assays?
PPC-1+TRAIL kill: 12; FLuc inhib CS: 82*; C8 TRAIL sens: -8; FLuc act counter: 0.2

What do the screens show for `C/C(=C\C#N)n1nc(C)cc1N`?
PPC-1+TRAIL kill: -13; FLuc inhib CS: -5; C8 TRAIL sens: -13; FLuc act counter: 1

How did COc1cccc(/C=N/NC(=O)c2cc3c(OC)cccc3[nH]2)c1O do in these assays?
PPC-1+TRAIL kill: 46; FLuc inhib CS: 0; C8 TRAIL sens: 53*; FLuc act counter: 1

What do the screens show for `N/C(=N\OC(=O)c1cccs1)C1(c2ccc(Cl)cc2Cl)CC1`?
PPC-1+TRAIL kill: 15; C8 TRAIL sens: -1

Source: PubChem
